Results taken from article PMC2139869 (The Journal of Cell Biology, 1997).
“Also recorded” adds a separate entry of the source.

Test system: sperm–egg plasma membrane adhesion and fusion (zona-free eggs, acrosome-reacted sperm)
Assay: In vitro sperm–egg adhesion and fusion assay with active site peptides
Type: cell-based, mouse
Settings: peptide 500 μM, Fig. 2, FI and FR taken together
Outline: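 Mice superovulated with 10 IU PMSG and 5 IU hCG 48 h apart. Metaphase II eggs collected ~12 h post-hCG, cumulus removed with hyaluronidase, zonae with chymotrypsin, then DAPI-preloaded. Peptide added 30 min before capacitated, acrosome-reacted sperm (2–4 × 10^4/ml final) and present throughout. Coincubated 30 min, 37 °C, 5% CO2, Whittingham's/3% BSA. Scored sperm bound/egg, FI and FR; 43–82 eggs per peptide.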

SVDECDLL [ADAM 5 peptide]
inhibition of sperm–egg binding and fusion (stated jointly): essentially no inhibition; also recorded: did not inhibit
